Results from ChEMBL document CHEMBL2434857, “Imidazopyridazines as potent inhibitors of Plasmodium falciparum calcium-dependent protein kinase 1 (PfCDPK1): Preparation and evaluation of pyrazole linked analogues” (Bioorg Med Chem Lett, 2013).
Each block holds one compound with its values, some of them ahead of it. Calls of active or inactive are those of the source. No cut-off for these calls is given here.

Tests used:
[1] = Lipophilicity, log D of the compound in octanol-phosphate buffered saline at 100 uM after 12 hrs by shake flask method; assay type: physicochemical
[2] = Inhibition of full length recombinant Plasmodium falciparum CDPK1 using MTIP as substrate assessed as amount of ATP remaining after 1 hr by luminescence assay
Plasmodium falciparum = assay: Antiparasitic activity against Plasmodium falciparum assessed as parasite growth inhibition after 48 hrs by hydroethidine staining-based flow cytometric analysis; assay type: functional, organism-based
In short: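 Compounds diluted into 2% DMSO were added to cultured parasites 24 h post-invasion and incubated under static conditions. Cells were harvested 48 h later and stained for parasite DNA with hydroethidine for flow cytometry. Growth inhibition (%) = (1 − parasitaemia of treated culture / parasitaemia of control culture) × 100, and EC50 was derived from it.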

[3] = Apparent permeability of the compound at 50 to 200 uM after 5 hrs by PAMPA; assay type: ADME
[4] = biological target: Tyrosine-protein kinase Lck (Homo sapiens) (UniProt P06239); assay: Inhibition of human LCK at 1 uM
[5] = biological target: Mitogen-activated protein kinase kinase kinase 11 (Homo sapiens) (UniProt Q16584); assay: Inhibition of human MLK3 at 1 uM
[6] = biological target: Serine/threonine-protein kinase pim-1 (Homo sapiens) (UniProt P11309); assay: Inhibition of human PIM1 at 1 uM
[7] = biological target: Mitogen-activated protein kinase kinase kinase kinase 2 (Homo sapiens) (UniProt Q12851); assay: Inhibition of human GCK at 1 uM
[8] = biological target: NUAK family SNF1-like kinase 1 (Homo sapiens) (UniProt O60285); assay: Inhibition of human NUAK1 at 1 uM
[9] = biological target: Tyrosine-protein kinase Yes (Homo sapiens) (UniProt P07947); assay: Inhibition of human YES1 at 1 uM
Homo sapiens [10] = species on record: Homo sapiens; assay: Inhibition of human VEGFR at 1 uM
[11] = biological target: Aurora kinase B (Homo sapiens) (UniProt Q96GD4); assay: Inhibition of human Aurora kinase B at 1 uM
[12] = biological target: Ribosomal protein S6 kinase alpha-5 (Homo sapiens) (UniProt O75582); assay: Inhibition of human MSK1 at 1 uM
[13] = biological target: Interleukin-1 receptor-associated kinase 4 (Homo sapiens) (UniProt Q9NWZ3); assay: Inhibition of human IRAK4 at 1 uM
[14] = biological target: Serine/threonine-protein kinase D1 (Homo sapiens) (UniProt Q15139); assay: Inhibition of human PKD1 at 1 uM
[15] = biological target: Proto-oncogene tyrosine-protein kinase Src (Homo sapiens) (UniProt P12931); assay: Inhibition of human SRC at 1 uM
[16] = biological target: Mitogen-activated protein kinase kinase kinase 9 (Homo sapiens) (UniProt P80192); assay: Inhibition of human MLK1 at 1 uM
[17] = biological target: Serine/threonine-protein kinase N2 (Homo sapiens) (UniProt Q16513); assay: Inhibition of human PRK2 at 1 uM
[18] = biological target: MAP kinase-interacting serine/threonine-protein kinase 1 (Homo sapiens) (UniProt Q9BUB5); assay: Inhibition of human MNK1 at 1 uM
[19] = biological target: Serine/threonine-protein kinase Chk1 (Homo sapiens) (UniProt O14757); assay: Inhibition of human CHK1 at 1 uM
[20] = biological target: Ephrin type-A receptor 2 (Homo sapiens) (UniProt P29317); assay: Inhibition of human EPHA2 at 1 uM
[21] = biological target: Receptor tyrosine-protein kinase erbB-4 (Homo sapiens) (UniProt Q15303); assay: Inhibition of human HER4 at 1 uM
[22] = biological target: Fibroblast growth factor receptor 1 (Homo sapiens) (UniProt P11362); assay: Inhibition of human FGFR1 at 1 uM
[23] = biological target: Misshapen-like kinase 1 (Homo sapiens) (UniProt Q8N4C8); assay: Inhibition of human MINK1 at 1 uM
[24] = biological target: Myosin light chain kinase, smooth muscle (Homo sapiens) (UniProt Q15746); assay: Inhibition of human SmMLCK at 1 uM
[25] = biological target: Serine/threonine-protein kinase Chk2 (Homo sapiens) (UniProt O96017); assay: Inhibition of human CHK2 at 1 uM
[26] = biological target: Rho-associated protein kinase 2 (Homo sapiens) (UniProt O75116); assay: Inhibition of human ROCK2 at 1 uM
[27] = biological target: Dual specificity tyrosine-phosphorylation-regulated kinase 1A (Homo sapiens) (UniProt Q13627); assay: Inhibition of human DRYK1A at 1 uM
[28] = biological target: Maternal embryonic leucine zipper kinase (Homo sapiens) (UniProt Q14680); assay: Inhibition of human MELK at 1 uM
Homo sapiens [29] = species on record: Homo sapiens; assay: Inhibition of human CK1 at 1 uM
[30] = biological target: Serine/threonine-protein kinase PAK 4 (Homo sapiens) (UniProt O96013); assay: Inhibition of human PAK4 at 1 uM
[31] = biological target: MAP kinase-interacting serine/threonine-protein kinase 2 (Homo sapiens) (UniProt Q9HBH9); assay: Inhibition of human MNK2 at 1 uM
[32] = biological target: Casein kinase II (Homo sapiens) (UniProt P67870+P68400+P19784); assay: Inhibition of human CK2 at 1 uM; assay type: protein-complex assay
[33] = biological target: Phosphorylase kinase (Homo sapiens) (UniProt P15735+P46020+P46019+Q93100+Q16816); assay: Inhibition of human PHK at 1 uM; assay type: protein-complex assay
[34] = biological target: Tyrosine-protein kinase BTK (Homo sapiens) (UniProt Q06187); assay: Inhibition of human BTK at 1 uM
[35] = biological target: MAP/microtubule affinity-regulating kinase 3 (Homo sapiens) (UniProt P27448); assay: Inhibition of human MARK3 at 1 uM
[36] = biological target: Ribosomal protein S6 kinase alpha-1 (Homo sapiens) (UniProt Q15418); assay: Inhibition of human RSK1 at 1 uM
[37] = biological target: Serine/threonine-protein kinase 3 (Homo sapiens) (UniProt Q13188); assay: Inhibition of human MST2 at 1 uM
[38] = biological target: Serine/threonine-protein kinase BRSK2 (Homo sapiens) (UniProt Q8IWQ3); assay: Inhibition of human BRSK2 at 1 uM

Sequence of Proto-oncogene tyrosine-protein kinase Src (Homo sapiens) (P12931 2-536 limits assumed): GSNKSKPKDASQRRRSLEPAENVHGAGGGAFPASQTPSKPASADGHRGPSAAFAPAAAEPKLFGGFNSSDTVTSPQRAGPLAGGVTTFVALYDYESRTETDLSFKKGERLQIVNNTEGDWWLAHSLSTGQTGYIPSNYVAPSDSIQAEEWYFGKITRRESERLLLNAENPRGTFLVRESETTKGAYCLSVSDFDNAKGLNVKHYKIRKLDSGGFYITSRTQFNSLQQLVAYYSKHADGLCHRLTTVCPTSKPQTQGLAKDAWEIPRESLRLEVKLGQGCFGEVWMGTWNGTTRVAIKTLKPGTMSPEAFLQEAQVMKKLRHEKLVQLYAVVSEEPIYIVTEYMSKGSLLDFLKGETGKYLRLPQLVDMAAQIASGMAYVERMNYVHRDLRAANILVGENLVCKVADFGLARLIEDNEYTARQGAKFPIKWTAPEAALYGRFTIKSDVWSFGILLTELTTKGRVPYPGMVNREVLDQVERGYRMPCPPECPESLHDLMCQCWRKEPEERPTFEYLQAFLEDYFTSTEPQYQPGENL
Sequence of Ephrin type-A receptor 2 (Homo sapiens) (P29317 whole entry): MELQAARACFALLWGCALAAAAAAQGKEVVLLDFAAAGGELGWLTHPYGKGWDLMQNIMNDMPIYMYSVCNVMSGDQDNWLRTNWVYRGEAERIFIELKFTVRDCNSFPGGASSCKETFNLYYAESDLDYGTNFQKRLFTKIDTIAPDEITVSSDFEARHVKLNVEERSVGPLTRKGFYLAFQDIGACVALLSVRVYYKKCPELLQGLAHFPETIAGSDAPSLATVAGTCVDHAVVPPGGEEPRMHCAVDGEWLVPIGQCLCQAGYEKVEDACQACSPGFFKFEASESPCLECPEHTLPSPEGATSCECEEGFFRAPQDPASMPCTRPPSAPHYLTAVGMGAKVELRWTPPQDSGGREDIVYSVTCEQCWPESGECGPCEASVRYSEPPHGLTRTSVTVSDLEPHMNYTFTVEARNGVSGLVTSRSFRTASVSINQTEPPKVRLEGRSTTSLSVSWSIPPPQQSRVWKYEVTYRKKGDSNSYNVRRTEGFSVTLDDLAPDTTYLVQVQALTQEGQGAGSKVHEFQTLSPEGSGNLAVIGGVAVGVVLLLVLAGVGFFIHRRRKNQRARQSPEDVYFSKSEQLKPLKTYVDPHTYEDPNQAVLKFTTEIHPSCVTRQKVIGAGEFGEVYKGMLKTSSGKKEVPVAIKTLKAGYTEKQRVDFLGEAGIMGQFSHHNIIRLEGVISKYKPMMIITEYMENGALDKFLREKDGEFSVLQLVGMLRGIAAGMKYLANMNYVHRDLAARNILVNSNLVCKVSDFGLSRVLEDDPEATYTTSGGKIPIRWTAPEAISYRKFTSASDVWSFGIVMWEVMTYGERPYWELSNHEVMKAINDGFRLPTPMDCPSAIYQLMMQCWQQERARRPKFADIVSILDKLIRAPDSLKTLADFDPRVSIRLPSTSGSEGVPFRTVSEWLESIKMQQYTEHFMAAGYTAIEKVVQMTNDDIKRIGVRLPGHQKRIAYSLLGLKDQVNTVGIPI
Sequence of Mitogen-activated protein kinase kinase kinase 9 (Homo sapiens) (P80192 whole entry, looked up): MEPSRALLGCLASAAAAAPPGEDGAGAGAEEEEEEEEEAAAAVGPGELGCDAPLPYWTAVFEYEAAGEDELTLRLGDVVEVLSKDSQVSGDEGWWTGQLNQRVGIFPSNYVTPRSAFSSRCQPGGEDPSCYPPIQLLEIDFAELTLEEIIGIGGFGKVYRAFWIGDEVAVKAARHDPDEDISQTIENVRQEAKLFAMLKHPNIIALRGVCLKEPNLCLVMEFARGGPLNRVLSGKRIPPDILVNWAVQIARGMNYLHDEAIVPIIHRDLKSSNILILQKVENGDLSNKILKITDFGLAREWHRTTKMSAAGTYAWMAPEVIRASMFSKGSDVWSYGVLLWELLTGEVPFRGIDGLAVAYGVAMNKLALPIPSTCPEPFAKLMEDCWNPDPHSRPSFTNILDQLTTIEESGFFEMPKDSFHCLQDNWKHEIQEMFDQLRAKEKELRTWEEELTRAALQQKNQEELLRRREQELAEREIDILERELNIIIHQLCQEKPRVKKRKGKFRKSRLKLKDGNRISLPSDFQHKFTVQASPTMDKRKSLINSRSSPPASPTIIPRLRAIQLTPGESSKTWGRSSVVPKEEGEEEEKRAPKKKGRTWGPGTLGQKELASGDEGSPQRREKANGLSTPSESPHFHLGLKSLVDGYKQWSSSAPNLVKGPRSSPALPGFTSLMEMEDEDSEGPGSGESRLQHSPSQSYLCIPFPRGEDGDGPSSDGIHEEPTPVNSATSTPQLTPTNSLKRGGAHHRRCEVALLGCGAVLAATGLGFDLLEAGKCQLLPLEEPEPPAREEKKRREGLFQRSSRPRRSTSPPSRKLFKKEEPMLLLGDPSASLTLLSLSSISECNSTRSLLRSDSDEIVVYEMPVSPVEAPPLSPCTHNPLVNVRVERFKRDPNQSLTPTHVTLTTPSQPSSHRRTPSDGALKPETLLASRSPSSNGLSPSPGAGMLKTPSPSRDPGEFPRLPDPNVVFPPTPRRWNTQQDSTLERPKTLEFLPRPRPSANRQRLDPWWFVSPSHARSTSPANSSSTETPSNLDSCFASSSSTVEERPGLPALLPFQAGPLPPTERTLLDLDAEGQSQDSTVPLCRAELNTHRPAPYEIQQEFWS
Sequence of Mitogen-activated protein kinase kinase kinase 11 (Homo sapiens) (Q16584 whole entry, looked up): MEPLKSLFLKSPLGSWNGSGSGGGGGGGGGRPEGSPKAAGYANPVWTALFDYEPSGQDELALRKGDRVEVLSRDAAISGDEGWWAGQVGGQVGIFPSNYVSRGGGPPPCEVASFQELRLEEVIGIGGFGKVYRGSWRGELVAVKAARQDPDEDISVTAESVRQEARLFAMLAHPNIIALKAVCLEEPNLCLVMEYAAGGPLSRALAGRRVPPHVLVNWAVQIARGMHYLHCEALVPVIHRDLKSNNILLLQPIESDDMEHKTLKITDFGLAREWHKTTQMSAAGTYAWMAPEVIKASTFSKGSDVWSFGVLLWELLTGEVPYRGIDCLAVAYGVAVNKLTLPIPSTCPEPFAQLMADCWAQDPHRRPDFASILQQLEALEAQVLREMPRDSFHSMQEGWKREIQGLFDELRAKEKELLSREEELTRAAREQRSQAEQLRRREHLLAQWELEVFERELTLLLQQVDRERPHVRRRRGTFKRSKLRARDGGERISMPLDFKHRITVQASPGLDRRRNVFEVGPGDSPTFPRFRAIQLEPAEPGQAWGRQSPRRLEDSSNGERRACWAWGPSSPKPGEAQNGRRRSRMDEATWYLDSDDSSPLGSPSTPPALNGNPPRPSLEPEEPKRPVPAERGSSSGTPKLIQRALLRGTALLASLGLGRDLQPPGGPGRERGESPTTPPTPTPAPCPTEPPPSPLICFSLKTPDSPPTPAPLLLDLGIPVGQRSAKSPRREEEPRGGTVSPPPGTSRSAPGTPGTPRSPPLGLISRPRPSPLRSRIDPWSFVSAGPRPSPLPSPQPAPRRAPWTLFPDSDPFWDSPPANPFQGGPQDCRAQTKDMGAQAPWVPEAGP
Sequence of Tyrosine-protein kinase Yes (Homo sapiens) (P07947 2-543 limits assumed): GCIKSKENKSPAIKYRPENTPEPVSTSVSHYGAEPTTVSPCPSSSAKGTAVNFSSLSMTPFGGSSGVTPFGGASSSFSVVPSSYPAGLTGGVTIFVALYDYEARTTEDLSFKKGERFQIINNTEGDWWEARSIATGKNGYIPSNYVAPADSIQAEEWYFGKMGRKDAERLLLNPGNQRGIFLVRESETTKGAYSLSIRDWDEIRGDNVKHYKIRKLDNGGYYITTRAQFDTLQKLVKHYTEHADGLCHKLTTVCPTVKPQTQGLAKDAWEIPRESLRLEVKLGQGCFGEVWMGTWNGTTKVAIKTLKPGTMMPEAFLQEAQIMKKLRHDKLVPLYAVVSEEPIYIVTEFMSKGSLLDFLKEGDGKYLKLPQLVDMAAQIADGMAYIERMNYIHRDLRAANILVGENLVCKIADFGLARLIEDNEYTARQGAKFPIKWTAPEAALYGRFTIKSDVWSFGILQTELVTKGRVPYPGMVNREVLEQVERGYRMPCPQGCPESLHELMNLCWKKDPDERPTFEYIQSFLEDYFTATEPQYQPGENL
Sequence of MAP kinase-interacting serine/threonine-protein kinase 1 (Homo sapiens) (Q9BUB5 whole entry, looked up): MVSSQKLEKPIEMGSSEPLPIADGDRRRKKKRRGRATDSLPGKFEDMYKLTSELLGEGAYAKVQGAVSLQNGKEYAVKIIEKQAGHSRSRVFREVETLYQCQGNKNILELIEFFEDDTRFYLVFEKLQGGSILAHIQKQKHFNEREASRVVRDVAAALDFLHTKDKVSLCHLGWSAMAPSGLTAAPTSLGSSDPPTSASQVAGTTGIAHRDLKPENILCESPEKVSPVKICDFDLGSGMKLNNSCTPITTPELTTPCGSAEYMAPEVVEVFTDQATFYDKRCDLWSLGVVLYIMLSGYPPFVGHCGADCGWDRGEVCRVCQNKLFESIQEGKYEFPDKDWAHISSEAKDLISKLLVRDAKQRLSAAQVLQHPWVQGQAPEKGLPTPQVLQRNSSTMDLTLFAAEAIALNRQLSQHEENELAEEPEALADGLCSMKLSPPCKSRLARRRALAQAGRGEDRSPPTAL
Sequence of Serine/threonine-protein kinase pim-1 (Homo sapiens) (P11309 whole entry, looked up): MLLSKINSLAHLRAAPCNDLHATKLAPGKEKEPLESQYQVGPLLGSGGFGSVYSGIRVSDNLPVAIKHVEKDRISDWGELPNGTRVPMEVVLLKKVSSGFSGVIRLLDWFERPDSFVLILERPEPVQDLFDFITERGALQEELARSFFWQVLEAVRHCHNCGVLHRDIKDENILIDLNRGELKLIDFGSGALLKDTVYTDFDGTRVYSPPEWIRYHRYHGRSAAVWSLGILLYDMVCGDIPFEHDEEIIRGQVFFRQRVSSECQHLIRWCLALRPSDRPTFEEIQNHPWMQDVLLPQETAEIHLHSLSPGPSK

logD at 12 h, 100 µM [1]: 2.9
Compound: CN1CCC(Nc2ccc3ncc(-c4cnn(-c5ncccc5F)c4)n3n2)CC1

IC50 [2]: 331 nM
logD at 12 h, 100 µM [1]: 3
Compound: CN1CCC(Nc2ccc3ncc(-c4cnn(Cc5ccccc5F)c4)n3n2)CC1

IC50 [2]: 20 nM
logD at 12 h, 100 µM [1]: 3.1
Papp at 5 h, up to 200 µM [3]: 11 ×10⁻⁶ cm/s
Compound: CN1CCC(Nc2ccc3ncc(-c4cnn(-c5cccc(F)c5)c4)n3n2)CC1
EC50 (Plasmodium falciparum): 394 nM

logD at 12 h, 100 µM [1]: 2.9
Compound: CN1CCC(Nc2ccc3ncc(-c4cnn(-c5ccc(F)cn5)c4)n3n2)CC1

inhibition [4]: Active
inhibition [5]: Active
inhibition [6]: Active
inhibition [7]: Active
inhibition [8]: Active
inhibition [9]: Active
inhibition (Homo sapiens [10]): Active
inhibition [11]: Active
inhibition [12]: Active
inhibition [13]: Active
inhibition [14]: Active
inhibition [15]: Active
inhibition [16]: Active
inhibition [17]: Active
inhibition [18]: Active
inhibition [19]: Active
inhibition [20]: Active
inhibition [21]: Active
inhibition [22]: Active
inhibition [23]: Active
inhibition [24]: Active
inhibition [25]: Active
Compound: c1ccc(-n2cc(-c3cnc4ccc(NC5CCNCC5)nn34)cn2)cc1

logD at 12 h, 100 µM [1]: 2.9
Compound: Cc1cc(F)ccc1-n1cc(-c2cnc3ccc(NC4CCN(C)CC4)nn23)cn1

inhibition [26]: Active
inhibition [27]: Active
inhibition [28]: Active
inhibition [5]: Active
inhibition (Homo sapiens [29]): Active
inhibition [30]: Active
inhibition [6]: Active
inhibition [7]: Active
inhibition [8]: Active
inhibition [9]: Active
inhibition (Homo sapiens [10]): Active
inhibition [31]: Active
inhibition [32]: Active
inhibition [13]: Active
inhibition [33]: Active
inhibition [34]: Active
inhibition [35]: Active
inhibition [15]: Active
inhibition [16]: Active
inhibition [17]: Active
inhibition [18]: Active
inhibition [19]: Active
inhibition [36]: Active
inhibition [20]: Active
inhibition [21]: Active
inhibition [37]: Active
inhibition [23]: Active
inhibition [38]: Active
inhibition [24]: Active
Compound: CN1CCC(Nc2ccc3ncc(-c4cnn(-c5ccc(C#N)cc5)c4)n3n2)CC1

IC50 [2]: 45 nM
logD at 12 h, 100 µM [1]: 2.8
Compound: CN1CCC(Nc2ccc3ncc(-c4cnn(-c5ccc(F)cc5)c4)n3n2)CC1
EC50 (Plasmodium falciparum): 561 nM

IC50 [2]: 71 nM
Compound: CN1CCC(Nc2ccc3ncc(-c4cnn(-c5ccccc5)c4)n3n2)CC1

logD at 12 h, 100 µM [1]: 2.9
Compound: CN1CCC(Nc2ccc3ncc(-c4cnn(-c5ccc(F)cc5F)c4)n3n2)CC1

IC50 [2]: 1980 nM
Compound: CN1CCC(Nc2ccc3ncc(-c4cnn(C5CCCC5)c4)n3n2)CC1
